Values after ≈ are worked out from the molar mass of the structure shown. Active and inactive are the calls of the source. The calls are words filed in the database; no cut-off is given here.
Legend:
[1] = Stability in phosphate buffer saline assessed as amount of parent drug released from cattle bone meal powder over 24 hrs; type: ADME
Outline: (§1)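 Washed bone-powder-bound prodrug was resuspended in PBS or 50% (v/v in PBS) human or rat serum and kept 24 h at 37 °C. The supernatant was extracted with 5 volumes of methanol, centrifuged, dried, redissolved in PBS and read by fluorescence. Release was derived from the difference between bound prodrug and regenerated drug. Identity was checked by CLSI MIC.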

Bone = test: Binding affinity to bone assessed as drug level bound to cattle bone meal powder by fluorescence assay; type: tissue-based; set-up: concentration or dose not given beside the values; conditions: Bos taurus; Bone element
Outline: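 Drug or prodrug was suspended with bone meal powder in PBS and held 1 h at 37 °C to bind, then centrifuged. The pellet was washed three times with PBS, and all supernatants were read by fluorescence (ex/em 280/465 nm). Bound fraction was taken as […] prodrug relative to total input.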

Staphylococcus aureus [2] = test: Antibacterial activity against Staphylococcus aureus ATCC 13709 after 24 hrs by microdilution method; type: functional; conditions: ATCC 13709, 24 h
Outline: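 Broth microdilution MIC per CLSI M7-A7 against S. aureus ATCC 13709.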

Serum [3] = test: Stability in 50% rat serum assessed as amount of parent drug released from cattle bone meal powder over 24 hrs; type: ADME, cell-free; outline: as §1
Serum [4] = test: Stability in 50% human serum assessed as amount of parent drug released from cattle bone meal powder over 24 hrs; type: ADME, cell-free; outline: as §1
Staphylococcus aureus [5] = test: Protective effect against Staphylococcus aureus ATCC 13709-induced bone infection in CD rat at 10 mg/kg, iv administered as single dose 2 days before bacterial challenge; type: functional, organism-based; set-up: dose 10 mg/kg
Outline: (§2)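 Female CD rats (57–70 days, n = 5/group) received a single IV bolus in 0.9% saline before infection. Under isoflurane, tibiae were injected with 0.05 ml 5% sodium morrhuate, then S. aureus ATCC 13709 (ca. 5 × 10⁵ CFU/rat). At 24 h, tibiae were milled and cultured quantitatively. Read-out was log CFU/g bone (mean, SD; detection limit 2 log), compared by Dunnett or Kruskal–Wallis.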

Staphylococcus aureus [6] = test: Protective effect against Staphylococcus aureus ATCC 13709-induced bone infection in CD rat at 10 mg/kg, iv administered as single dose
Staphylococcus aureus [7] = test: Protective effect against Staphylococcus aureus ATCC 13709-induced bone infection in CD rat at 15.8 mg/kg, iv administered as single dose 2 days before bacterial challenge; type: functional, organism-based; set-up: dose 15.8 mg/kg; outline: as §2
Staphylococcus aureus [8] = test: Protective effect against Staphylococcus aureus ATCC 13709-induced bone infection in CD rat at 10 mg/kg, iv administered as single dose 24 hrs after bacterial challenge; type: functional, organism-based; set-up: dose 10 mg/kg
Staphylococcus aureus [9] = test: Protective effect against Staphylococcus aureus ATCC 13709-induced bone infection in CD rat at 17.3 mg/kg, iv administered as single dose 2 days before bacterial challenge; type: functional, organism-based; set-up: dose 17.3 mg/kg; outline: as §2

SMILES | Activity [1] | Activity (Bone) | MIC (Staphylococcus aureus [2]) | Activity (Serum [3]) | Activity (Serum [4]) | Activity (Staphylococcus aureus [5]) | Activity (Staphylococcus aureus [6]) | Activity (Staphylococcus aureus [7]) | Activity (Staphylococcus aureus [8]) | Activity (Staphylococcus aureus [9])
COc1c(N2C[C@@H]3CCCN[C@@H]3C2)c(F)cc2c(=O)c(C(=O)SCC(=O)NC(P(=O)(O)O)P(=O)(O)O)cn(C3CC3)c12 | 0.3% | 99% | > 4 µg/mL | 0.4% | 0.5% |  |  |  |  | 
COc1c(N2CCNC(C)C2)c(F)cc2c(=O)c(C(=O)Oc3ccc(C(P(=O)(O)O)P(=O)(O)O)cc3)cn(C3CC3)c12 (centres undefined) | 0.2% | 79.2% | > 4 µg/mL | 0.1% | 0.1% |  |  |  |  | 
COc1c(N2CCNC(C)C2)c(F)cc2c(=O)c(C(=O)O)cn(C3CC3)c12 (centres undefined) [GATIFLOXACIN] |  |  | 0.06 µg/mL (≈ 0.16 µM) |  |  | inactive | inactive |  |  | 
COc1c(N2C[C@@H]3CCCN[C@@H]3C2)c(F)cc2c(=O)c(C(=O)SCCCC(P(=O)(O)O)P(=O)(O)O)cn(C3CC3)c12 | 0.04% | 99.9% | > 4 µg/mL | 0.1% | 0.1% |  |  |  |  | 
COc1c(N2C[C@@H]3CCCN[C@@H]3C2)c(F)cc2c(=O)c(C(=O)OCCCC(P(=O)(O)O)P(=O)(O)O)cn(C3CC3)c12 |  | 93.8% | > 4 µg/mL |  |  |  |  |  |  | 
COc1c(N2C[C@@H]3CCCN[C@@H]3C2)c(F)cc2c(=O)c(C(=O)O)cn(C3CC3)c12 [MOXIFLOXACIN] |  |  | 0.03 µg/mL (≈ 0.0747 µM) |  |  | inactive | inactive |  | inactive | 
COc1c(N2C[C@@H]3CCCN[C@@H]3C2)c(F)cc2c(=O)c(C(=O)OCC(=O)Nc3ccc(CC(P(=O)(O)O)P(=O)(O)O)cc3)cn(C3CC3)c12 | 0.6% | 97.2% | > 4 µg/mL | 1.3% | 1.2% |  |  |  |  | 
COc1c(N2CCNC(C)C2)c(F)cc2c(=O)c(C(=O)OCC(=O)NC(P(=O)(O)O)P(=O)(O)O)cn(C3CC3)c12 (centres undefined) | 2.7% | 91% | > 4 µg/mL | 1.3% | 1.6% |  |  |  |  | Active
COc1c(N2CCNC(C)C2)c(F)cc2c(=O)c(C(=O)SCCCC(P(=O)(O)O)P(=O)(O)O)cn(C3CC3)c12 (centres undefined) | 0.1% | 98.7% | > 4 µg/mL | 0.1% | 0.1% |  |  |  |  | 

More lines, main results first:

Activity [1] | Activity (Bone) | MIC (Staphylococcus aureus [2]) | Activity (Serum [3]) | Activity (Serum [4]) | SMILES | Activity (Staphylococcus aureus [5]) | Activity (Staphylococcus aureus [6]) | Activity (Staphylococcus aureus [7]) | Activity (Staphylococcus aureus [8]) | Activity (Staphylococcus aureus [9])
0.01% | 92.7% | > 4 µg/mL |  |  | COc1c(N2C[C@@H]3CCCN[C@@H]3C2)c(F)cc2c(=O)c(C(=O)OCCCCC(P(=O)(O)O)P(=O)(O)O)cn(C3CC3)c12 |  |  |  |  | 
1.1% | 90.4% | > 4 µg/mL | 0.9% | 0.6% | COc1c(N2CCNC(C)C2)c(F)cc2c(=O)c(C(=O)OCC(=O)N(C)C(P(=O)(O)O)P(=O)(O)O)cn(C3CC3)c12 (centres undefined) |  |  |  |  | 
1.2% | 98.7% | > 4 µg/mL | 1.4% | 1.4% | COc1c(N2C[C@@H]3CCCN[C@@H]3C2)c(F)cc2c(=O)c(C(=O)OCC(=O)NC(P(=O)(O)O)P(=O)(O)O)cn(C3CC3)c12 |  |  | Active |  | 
0.2% | 92.8% | > 4 µg/mL | 0.4% | 0.4% | COc1c(N2CCNC(C)C2)c(F)cc2c(=O)c(C(=O)OCC(=O)NCCCC[C@@H](NC(=O)COC(=O)c3cn(C4CC4)c4c(OC)c(N5CCNC(C)C5)c(F)cc4c3=O)C(=O)NC(P(=O)(O)O)P(=O)(O)O)cn(C3CC3)c12 (some centres undefined) |  |  |  |  | 
0.5% | 88.9% | > 4 µg/mL | 0.6% | 0.7% | COc1c(N2CCNC(C)C2)c(F)cc2c(=O)c(C(=O)OCC(=O)Nc3ccc(CC(P(=O)(O)O)P(=O)(O)O)cc3)cn(C3CC3)c12 (centres undefined) |  |  |  |  | 
0.3% | 97.3% | > 4 µg/mL | 0.7% | 0.8% | COc1c(N2C[C@@H]3CCCN[C@@H]3C2)c(F)cc2c(=O)c(C(=O)OCC(=O)N(C)C(P(=O)(O)O)P(=O)(O)O)cn(C3CC3)c12 |  |  |  |  | 

— ChEMBL document CHEMBL1142457, “Bisphosphonated fluoroquinolone esters as osteotropic prodrugs for the prevention of osteomyelitis” (Bioorg Med Chem, 2008)
